Rows were chosen to be rich in hits. Some 1.9% of all compounds tested hit in one or more screens of this group.
CaV13 FRET inh – Disruptors of the CACNA1D IQ motif to Ca2+-dependent inactivation inhibitor domain association, primary screening, Förster resonance energy transfer in intact living …. HEK cells, CFP/YFP FRET ICDI-IQ, plate reader, 10 min; percent FRET-ratio fall versus neutral wells. inhibition, % at 12.3 µM. 0.098% of 340,000 active. AID 743397;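 active = mean replicate inhibition of at least 30% and at least 1% of replicates passing that level; inconclusive = only one of the two criteria is met; inactive = neither criterion is met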;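 also: 0% = median of the neutral control wells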
RanGTP-Impb inh – disruptors of Ran-importin-beta complex formation – biochemical, FRET, CFP-Ran, YFP-importin-beta, homogeneous, primary screen; cell-free CFP-Ran/YFP-importin-beta FRET ratio; inhibition, % (test concentration not listed); 1.1% of 300,000 active;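 active = more than half of the replicate wells show a fall in the fluorescence ratio signal beyond about 16%, limit read from the data, passing the limit was not always enough; inconclusive = exactly half of the replicate wells pass the set limit; inactive = fewer than half of replicates pass the limit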;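 also: 0% = DMSO wells and 100% = Ran loaded with GDP instead of GTP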
HDAC3 inhib – blocks human histone deacetylase 3; O15379; AID 2718; 0.15% of 320,000 active; inhibition, % at 8.3 µM; recombinant HDAC3, fluorogenic peptide/trypsin coupled, fluorescence; in the data active = inhibition above about 26%, passing the limit was not always enough; inconclusive = no clear call, values can overlap the other calls
LANA-H2B inh – blocks KSHV LANA binding to histone H2A/H2B; Q9QR71; inhibition, % (test concentration not listed); 0.6% of 320,000 active; cell-free LANA-H2A/H2B peptide, fluorescence polarization; in the data active = inhibition mostly above about 10%, no sharp cut-off; inactive = mostly below about 6.7%
Target sequence (Q9QR71 whole entry, looked up): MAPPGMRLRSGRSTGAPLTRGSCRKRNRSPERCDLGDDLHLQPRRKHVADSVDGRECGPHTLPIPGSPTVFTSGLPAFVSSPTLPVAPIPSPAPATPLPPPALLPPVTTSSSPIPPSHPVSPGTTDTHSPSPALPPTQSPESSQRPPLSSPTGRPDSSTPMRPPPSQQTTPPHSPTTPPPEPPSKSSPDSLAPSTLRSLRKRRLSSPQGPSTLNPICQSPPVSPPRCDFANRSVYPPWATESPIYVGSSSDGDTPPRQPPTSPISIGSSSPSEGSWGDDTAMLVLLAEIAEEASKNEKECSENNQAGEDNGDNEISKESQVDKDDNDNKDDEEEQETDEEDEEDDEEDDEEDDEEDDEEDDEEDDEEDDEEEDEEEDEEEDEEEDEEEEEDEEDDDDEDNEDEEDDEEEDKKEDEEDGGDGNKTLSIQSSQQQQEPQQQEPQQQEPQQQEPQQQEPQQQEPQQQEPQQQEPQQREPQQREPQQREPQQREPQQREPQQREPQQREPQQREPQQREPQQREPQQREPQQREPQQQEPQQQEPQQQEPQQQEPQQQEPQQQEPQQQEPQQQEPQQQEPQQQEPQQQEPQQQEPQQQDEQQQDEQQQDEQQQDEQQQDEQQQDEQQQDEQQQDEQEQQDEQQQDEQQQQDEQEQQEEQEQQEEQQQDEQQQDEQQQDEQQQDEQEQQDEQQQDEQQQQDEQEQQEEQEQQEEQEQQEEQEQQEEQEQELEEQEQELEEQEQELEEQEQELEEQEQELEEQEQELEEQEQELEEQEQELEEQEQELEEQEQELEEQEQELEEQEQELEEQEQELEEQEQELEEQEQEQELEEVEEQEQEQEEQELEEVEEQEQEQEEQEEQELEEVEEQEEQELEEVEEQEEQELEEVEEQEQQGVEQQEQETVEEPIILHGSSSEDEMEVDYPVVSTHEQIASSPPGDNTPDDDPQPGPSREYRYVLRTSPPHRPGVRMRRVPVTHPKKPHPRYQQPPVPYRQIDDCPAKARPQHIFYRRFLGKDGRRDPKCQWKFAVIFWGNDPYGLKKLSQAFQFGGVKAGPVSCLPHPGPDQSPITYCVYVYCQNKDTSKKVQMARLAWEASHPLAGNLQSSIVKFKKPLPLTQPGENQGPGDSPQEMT
Runt-SMMHC FRET – inhibitors of human RUNX1 Runt domain binding to CBFb-SMMHC; inhibition, % at 20 µM; Q01196+Q13951; 0.74% of 220,000 active; AID 1434; Cerulean-Runt/Venus-CBFb-SMMHC FRET ratio 530/480, 1 h;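 active = mean inhibition across duplicate retests at 20 µM reaching about 50%, limit read from the data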;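 also: 0% = DMSO wells and 100% = wells with excess untagged CBFb-SMMHC; inhibitors lower the FRET ratio by blocking Runt binding to CBFb-SMMHC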
Runt-CBFb FRET – Runt domain-CBFb interaction inhibition. 0.46% of 220,000 active. Q01196+Q13951. inhibition, % at 20 µM. Cerulean-Runt/Venus-CBFb FRET ratio 530/480, 1 h;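 active = inhibition over about 50% at 20 µM in the single-dose screen, limit read from the data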;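 also: 0% = DMSO wells and 100% = excess unlabeled CBFb competitor control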
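Assay system: Cerulean-Runt domain fusion protein, energy donor; Signal: fluorescence energy transfer, 422 nm excitation, 530/480 nm emission; Timing: 1 h compound exposure, room temperature; Control set: unlabeled CBFb; Medium: Tris buffer pH 7.5 with salts and BSA; Compound: single test concentration of 20 µM, 1% DMSO final; Probe or stimulus: Venus-CBFb 100 nM.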
* = called active by the depositor; ? = inconclusive; · = no result shown; + = active, no number; ! = a repeat was not active.

SMILES	CaV13 FRET inh	RanGTP-Impb inh	HDAC3 inhib	LANA-H2B inh	Runt-SMMHC FRET	Runt-CBFb FRET
COc1cc(/C=N/N2CCN(C3c4ccccc4-c4ccccc43)CC2)ccc1O	-2.3	3.6	5.2	25.5*	8.9	8.6
O=C(CSc1ccc(-c2ccc(F)cc2)nn1)NC1CCCCC1	-7.3	0.7	4.8	-0.4	·	·
COC(=O)C1=CN(c2ccc(Cl)cc2)C=C(C(=O)OC)C1c1ccc([N+](=O)[O-])cc1	-5.3	-3.9	2.2	1.0	·	·
CCn1c(C)cc2c(c1=O)C(c1ccncc1)C(C#N)=C(N)O2 (stereo not given)	-4.2	5.1	-10.0	8.8	-2.0	-0.6
CN(Cc1ccccc1)S(=O)(=O)c1ccc(Cl)c(C(=O)NCCCN2CCCC2=O)c1	-6.0	·	·	·	·	·
Cc1ccc(CN2CCN(C(=O)CCN3C(=O)c4ccccc4C3=O)CC2)cc1	·	6.1	7.3	-1.9	4.9	108.1*
O=C(C[C@H]1CC[C@@H]2[C@H](COC[C@H](O)CN2Cc2cccc(F)c2)O1)NCc1cccc(F)c1	-6.8	·	·	·	·	·
Cc1cc(Cl)ccc1OCCCC(=O)NO	-6.2	3.3	76.8*	3.7	0.5	0.5
CC1CC1c1ccc(/C=C(\C#N)C(=O)Nc2ccc(Cl)cc2Cl)o1 (stereo not given)	-32.9	39.6*	2.2	-6.4	-84.1	-24.9
CCCN1C2CCCC1CC(NC(=S)Nc1ccc(OC)cc1)C2 (stereo not given)	2.7	0.6	-7.6	-2.5	71.0*	23.6
Cc1noc(NS(=O)(=O)c2ccc(NC(=O)C(F)(F)F)cc2)c1C	-4.5	5.8	-4.3	12.3	·	·
CC1CC1c1ccc(/C=C(\C#N)C(=O)Nc2cc(Cl)ccc2Cl)o1 (stereo not given)	-11.2	23.8*	?	1.8	-37.1	-17.9
COc1ccc(NC(=O)CSc2nc3sc(C)cc3c(=O)n2C)c(OC)c1	-3.5	3.4	-0.7	15.6*	·	·
Cc1ccc(NC(=O)C(C)Sc2nnc(C)n2C2CC2)cc1S(=O)(=O)N1CCOCC1 (stereo not given)	-1.9	·	0.3	7.8	·	·
CCOc1ccc(OCCC(=O)NNC(=O)c2cc(C)oc2C)cc1	-5.5	-2.1	-0.3	1.3	·	·
CCOC(=O)C1=C(C)NC2=C(C(=O)CCC2)C1c1cccs1 (stereo not given)	0.7	-0.3	-10.5	-2.3	2.2	-0.8
Cc1sc2ncnc(-n3cnc4ccccc43)c2c1C	·	-3.1	-7.6	83.2*	4.2	-0.4
O=C(Cc1ccc2c(c1)CCCC2)Nc1ccccc1Br	-8.2	-3.3	8.9	4.0	3.1	1.1
Cc1ccc(S(=O)(=O)Nc2ccc3[nH]ccc3c2)cc1	-3.8	-6.7	4.4	-3.5	·	·
COc1ccc(/C=N/NC(=O)c2ccc(N(C)S(=O)(=O)c3ccccc3)cc2)cc1	-5.1	0.6	?	2.4	-3.8	0.3
CC(=O)Nc1ccc(C(=O)CSc2nc3ccccc3n2CC(=O)N2CCCC2)cc1	-8.8	?	67.3*	-2.2	4.3	6.0
CN(C)S(=O)(=O)Nc1ccc2c(c1)Cc1ccccc1-2	-9.9	2.5	-0.8	-0.2	-1.2	-1.1
CCn1c(=N)c(S(=O)(=O)c2ccc(C)cc2)cc2c(=O)n3ccccc3nc21	1.9	-1.4	-25.2	1.3	·	·
N#Cc1c(-c2ccc(F)cc2)c2c([nH]c1=O)-c1ccccc1OC2	-13.6	101.1*	-33.9	-0.3	80.2*	59.8*
Cn1c(Cn2c(=O)sc3ccccc32)nnc1SCC(=O)NC1CCCC1	-4.6	4.1	1.4	16.8*	-3.3	-0.8
SMILES	CaV13 FRET inh	RanGTP-Impb inh	HDAC3 inhib	LANA-H2B inh	Runt-SMMHC FRET	Runt-CBFb FRET
CCSC1=C(C#N)C(c2cccc(O)c2)CC(=O)N1 (stereo not given)	-6.8	0.4	7.9	5.1	-0.9	1.2
CCN1CCS/C1=C\C=C\C1=[N+](CC)CCS1	84.1*	6.4	·	·	·	128.1*
O=C1CN(C(=O)CN2CCCC2)C(c2ccccc2)c2cc(Br)ccc2N1 (stereo not given)	-5.0	1.2	0.1	-2.0	-2.1	1.0
CC(C)c1ccc(S(=O)(=O)N2CCN(C(C)C(=O)N3CCCC3)CC2)cc1 (stereo not given)	-5.8	·	-2.9	-17.6	·	·
Cc1c2c(n3c(nc4ccccc43)c1C#N)N(CCN1CCOCC1)CC2	+	111.5*	-115.8	5.5	·	·
O=C(c1cccs1)c1ccc(-c2cccs2)s1	-15.2	41.7*	-11.7	3.2	49.6	19.4
Cn1ccnc1SCC(=O)Nc1ccc2c(c1)OCO2	-3.7	4.1	-8.5	1.1	4.1	10.8
CC(C)=CCCC(C)CN(C)CCc1ccccn1 (stereo not given)	-3.0	-4.8	2.0	-3.4	2.5	0.3
COc1cccc2cc(-c3nnc(-c4ccccc4)o3)c(=O)oc12	-15.5	?	2.5	-0.1	·	·
COC(=O)C1=CN(CC2CCCO2)C=C(C(=O)OC)C1c1cc(OC)c(OC)c(OC)c1 (stereo not given)	-4.5	3.3	-21.4	-1.2	92.7*	36.6
c1cnc2c(c1)ccc1cccnc12	-6.7	-1.3	2.7	20.6*!	2.1	2.6
Nn1c(SCC(=O)Nc2ccc3c(c2)OCCO3)nncc1=O	-5.0	6.3	-5.0	12.9*	·	·
COC(=O)c1cc(O)c(O)c(O)c1	-8.5	5.1	7.3	8.1	20.9	39.7
CC(=O)Nc1ccccc1C(=O)C(=O)Nc1ccccc1	-1.9	-2.8	-0.9	4.6*	-2.0	0.4
O=C(Nc1ccccc1)c1ccccc1CCc1ccccc1	-4.2	3.9	4.8	22.6*	0.9	-6.6
COc1ccc(N=c2oc3cc(O)ccc3cc2C(=O)Nc2ccccn2)cc1OC	5.4	5.1	-4.3	2.0	92.5*	54.6*
COc1cccc(-c2nc(-c3ccc4c(c3)-c3ccccc3S4(=O)=O)c(-c3ccccc3)[nH]2)c1OC	-6.0	15.5*	2.7	5.7	·	-11.3
Cc1ccc(NC(=O)CN2C(=O)S/C(=C/c3ccc(-c4cc(C(=O)O)ccc4C)o3)C2=O)cc1C	-7.9	35.8*	-0.1	4.8	-42.1	13.1
CCN1CCc2c(C#N)c(N3CCOCC3)nc(NCCO)c2C1	-2.9	54.3*	-7.1	-1.9	62.5*	33.1
FC(F)(F)c1cccc(NC(=S)NNC(=S)Nc2cccc(C(F)(F)F)c2)c1	·	0.2	?	1.1	15.3	18.0
COc1ccc(NC(=O)CSc2nc3sc(C)cc3c(=O)n2C)cc1	-3.7	25.1	-2.6	-1.7	·	·
Cc1nnc(NC(=O)c2c(-c3ccccc3)noc2C)s1	-7.3	2.4	-1.8	2.6	-3.5	-0.2
O=c1oc2ccc3ccccc3c2cc1-c1nc2ccccc2o1	·	126.0*	3.2	2.1	·	·
Cc1ccc(NC(=O)c2cc3ccccc3oc2=N)cc1	-19.6	-5.9	·	-2.7	·	·
